This passage reports MIC results from ChEMBL document CHEMBL1157933, “The anti-cancer, anti-inflammatory and tuberculostatic activities of a series of 6,7-substituted-5,8-quinolinequinones” (Bioorg Med Chem, 2010).

Converted amounts (≈) assume the structure as drawn. A value given as a limit tells only on which side of the number the result lay.

The assay has as its system Mycobacterium tuberculosis. Nature of the assay: Antitubercular activity against Mycobacterium bovis BCG after 7 days by alamar blue assay. Format: functional. The settings on record: variant bovis BCG, 168 h. In outline: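 Frozen BCG stock thawed, lightly sonicated, diluted in Dubos broth/OADC to 4 × 10^4 bacteria/well; compounds at varied concentrations in PBS/2.5-5% DMSO, 37 °C for 7 days, then Alamar Blue 24 h. Ethambutol control; triplicate.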
Consider `Cc1ccc(S(=O)(=O)C2=C(S(=O)(=O)c3ccc(C)cc3)C(=O)c3ncccc3C2=O)cc1`, for which the lowest concentration to inhibit growth (MIC) was 6.3 µg/mL (≈ 13.5 µM).

With `O=C1C(Cl)=C(NCCBr)C(=O)c2ncccc21`, the MIC came to 6.3 µg/mL (≈ 20 µM).

With `O=C1C(NCCCl)=C(Cl)C(=O)c2ncccc21`, 6.3 µg/mL (≈ 23.2 µM) was the least that counted as inhibitory (MIC).

With `O=C1C(Cl)=C(NCCCl)C(=O)c2ncccc21`, the MIC worked out at 12.5 µg/mL (≈ 46.1 µM).

In turn, `Cc1ccc2c(n1)C(=O)C(Cl)=C(NCCBr)C2=O` yielded an MIC of 12.5 µg/mL (≈ 37.9 µM).

On to `Cc1ccc2c(n1)C(=O)C(NCCBr)=C(Cl)C2=O`, for which it took 12.5 µg/mL (≈ 37.9 µM) to inhibit growth (MIC).

The molecule `CNC1=C(SC)C(=O)c2cccnc2C1=O` returned an MIC above 50 µg/mL.

Molecule `CNC1=C(Sc2ccccc2)C(=O)c2ncccc2C1=O` showed a minimum inhibitory concentration (MIC) of 12.5 µg/mL (≈ 42.2 µM).

In turn, `CNC1=C(Sc2ccccc2)C(=O)c2cccnc2C1=O` showed a minimum inhibitory concentration (MIC) of 12.5 µg/mL (≈ 42.2 µM).

Molecule `CNC1=C([S+](C)[O-])C(=O)c2ncccc2C1=O` (stereo unspecified) yielded a minimal inhibitory concentration (MIC) of 25 µg/mL (≈ 99.9 µM).

Molecule `Cc1ccc2c(n1)C(=O)C(Cl)=C(Cl)C2=O` displayed an MIC of 6.3 µg/mL (≈ 26 µM).

`O=C1c2cccnc2C(=O)C2SCCNC12` (stereo unspecified) had an MIC of 6.3 µg/mL (≈ 26.9 µM).

Regarding `O=C1C2=C(NCCS2)C(=O)c2ncccc21`, inhibition of growth (MIC) required 6.3 µg/mL (≈ 27.1 µM).

For `C[S+]([O-])C1=C(N)C(=O)c2cccnc2C1=O` (stereo unspecified), the minimal inhibitory concentration (MIC) stood at 1.56 µg/mL (≈ 6.6 µM).

`CNC1=C(Cl)C(=O)c2cccnc2C1=O` yielded a minimum inhibitory concentration (MIC) of 12.5 µg/mL (≈ 56.1 µM).

On to `CSC1=C(N)C(=O)c2cccnc2C1=O`, for which inhibition of growth (MIC) required 6.3 µg/mL (≈ 28.6 µM).

Molecule `CNC1=C(SC)C(=O)c2ncccc2C1=O` yielded a minimal inhibitory concentration (MIC) of 12.5 µg/mL (≈ 53.4 µM).

The molecule `CSC1=C(SC)C(=O)c2ncccc2C1=O` returned a minimum inhibitory concentration (MIC) of 6.3 µg/mL (≈ 25.1 µM).

Take `O=C1C(NCCBr)=C(Cl)C(=O)c2ncccc21`: it took 3.13 µg/mL (≈ 9.92 µM) to inhibit growth (MIC).

For the molecule `O=C1C(NC(c2ccccc2)c2ccccc2)=C(Cl)C(=O)c2ncccc21`, the lowest concentration to inhibit growth (MIC) was 6.3 µg/mL (≈ 16.8 µM).

Consider `CNC1=C(Cl)C(=O)c2ncccc2C1=O`, for which inhibition of growth (MIC) required 12.5 µg/mL (≈ 56.1 µM).

`CNC1=C([S+](C)[O-])C(=O)c2cccnc2C1=O` (stereo unspecified): the MIC is above 50 µg/mL.

As to `CS(=O)(=O)C1=C(N)C(=O)c2cccnc2C1=O`, the MIC came out at 25 µg/mL (≈ 99.1 µM).

The molecule `Cc1ccc(S(=O)(=O)C2=C(Cl)C(=O)c3ncccc3C2=O)cc1` gave a minimum inhibitory concentration (MIC) above 50 µg/mL.

In the case of `O=C1C(Sc2ccccc2)=C(Sc2ccccc2)C(=O)c2ncccc21`, the MIC was above 50 µg/mL.

`Oc1c(Sc2ccccc2)c(Sc2ccccc2)c(O)c2ncccc12`: 25 µg/mL (≈ 66.2 µM) was the least that counted as inhibitory (MIC).
